Source: ChEMBL document CHEMBL3621200, “Toward the discovery of dual HCMV-VZV inhibitors: Synthesis, structure activity relationship analysis, and cytotoxicity studies of long chained 2-uracil-3-yl-N-(4-phenoxyphenyl)acetamides” (Bioorg Med Chem, 2015)
pEC50: −log10 of the molar value. Active and inactive are the calls of the source.

Legend:
Vaccinia virus = assay: Antiviral activity against Vaccinia virus Lederle; assay type: functional, organism-based; conditions: Orthopoxvirus vaccinia
Procedure, shortened: (§1)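 Confluent cell monolayers (HEL, Vero, HeLa or MDCK) in 96-well plates were infected with 100 CCID50 of virus in the presence of varying compound concentrations. Cytopathicity was scored once it reached completion in untreated infected controls.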

Human alphaherpesvirus 1 = assay: Antiviral activity against HSV1 KOS; assay type: functional, organism-based
Procedure, shortened: (§2)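 Confluent cell monolayers in 96-well plates were inoculated with 100 CCID50 of virus together with varying compound concentrations. Cytopathicity was scored once it reached completion in untreated infected controls.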

[1] = system: Vesicular stomatitis virus; assay: Antiviral activity against Vesicular stomatitis virus; assay type: functional, organism-based; procedure, shortened: as §1
[2] = system: Mammalian orthoreovirus 1; assay: Antiviral activity against Reovirus 1; assay type: functional
Human betaherpesvirus 5 [3] = assay: Antiviral activity against human cytomegalovirus Davis infected in HEL cells assessed as reduction in viral plaque formation; assay type: functional, organism-based; conditions: Human betaherpesvirus 5, Davis
Procedure, shortened: (§3)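 Confluent HEL fibroblasts were infected with 100 PFU of HCMV in the presence of varying compound concentrations. Plaques were counted once plaque formation was complete in untreated infected controls.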

Influenza A virus = assay: Antiviral activity against Influenza A virus H1N1; assay type: functional, organism-based; procedure, shortened: as §1
Sindbis virus = assay: Antiviral activity against Sindbis virus; assay type: functional, organism-based
Influenza A virus H3N2 = assay: Antiviral activity against Influenza A virus H3N2; assay type: functional, organism-based; procedure, shortened: as §1
Coxsackievirus B4 = assay: Antiviral activity against Human coxsackievirus B4; assay type: functional, organism-based
Human respirovirus 3 = assay: Antiviral activity against Parainfluenza 3 virus; assay type: functional, organism-based
Human alphaherpesvirus 2 = assay: Antiviral activity against HSV2 Lyons; assay type: functional, organism-based; procedure, shortened: as §2
[4] = system: Human immunodeficiency virus 2; assay: Antiviral activity against HIV2 ROD infected in human CEM cells assessed as reduction in virus- induced cytopathicity incubated for 4 to 5 days by microscopy based virus syncytium formation assay; assay type: functional, organism-based; conditions: ISOLATE ROD, CCRF-CEM
Procedure, shortened: (§4)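 CEM cells at ~3 × 10^5 cells/mL, infected with 100 CCID50 of HIV per mL in the presence of compound dilutions. Incubated 4–5 days at 37 °C in humidified CO2. Syncytium (giant cell) formation scored by microscopy.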

[5] = system: Human immunodeficiency virus 1; assay: Antiviral activity against HIV1 3B infected in human CEM cells assessed as reduction in virus- induced cytopathicity incubated for 4 to 5 days by microscopy based virus syncytium formation assay; assay type: functional, organism-based; conditions: CCRF-CEM; procedure, shortened: as §4
Influenza B virus = assay: Antiviral activity against Influenza B virus; assay type: functional, organism-based; procedure, shortened: as §1
[6] = Cytotoxicity against human cytomegalovirus infected HEL cells assessed as alteration of cell morphology incubated for 3 days by microscopy; assay type: cell-based; conditions: HEL cells infected with human cytomegalovirus
Procedure, shortened: (§5)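 Cytotoxicity was given as the minimum cytotoxic concentration (MCC): the compound concentration causing a microscopically detectable change in HEL cell morphology.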

Feline coronavirus = assay: Antiviral activity against Feline coronavirus; assay type: functional, organism-based
HEL [7] = assay: Cytotoxicity against Varicella zoster virus infected HEL cells assessed as cell growth inhibition incubated for 3 days by coulter counter method; conditions: human, 72 h
Human betaherpesvirus 5 [8] = assay: Antiviral activity against human cytomegalovirus AD169 infected in HEL cells assessed as reduction in viral plaque formation; assay type: functional, organism-based; conditions: Human betaherpesvirus 5, AD169, HEL; procedure, shortened: as §3
[9] = system: Human herpesvirus 2 strain G; assay: Antiviral activity against HSV2 G Lyons; assay type: functional, organism-based
Punta Toro virus = assay: Antiviral activity against Punta Toro virus; assay type: functional, organism-based
[10] = Cytotoxicity against Varicella zoster virus infected HEL cells assessed as alteration of cell morphology incubated for 3 days by microscopy; assay type: cell-based; conditions: human, HEL cells infected with Varicella zoster virus; procedure, shortened: as §5
HEL [11] = assay: Cytotoxicity against human cytomegalovirus infected HEL cells assessed as cell growth inhibition incubated for 3 days by coulter counter method; assay type: cell-based; conditions: 72 h
Procedure, shortened: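 HEL cells were seeded at 5 × 10^3 cells/well and left to adhere and proliferate for 24 h, then compound-containing medium was added. After 3 days at 37 °C, cells were counted with a Coulter counter.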

[12] = Selectivity index, ratio of CC50 for human cytomegalovirus AD169 infected HEL cells to EC50 for human cytomegalovirus AD169; assay type: toxicity, cell-based; conditions: HEL cells infected with human cytomegalovirus AD169, read-out: Ratio CC50/EC50
[13] = Selectivity index, ratio of CC50 for human cytomegalovirus Davis infected HEL cells to EC50 for human cytomegalovirus Davis; assay type: toxicity, cell-based; conditions: HEL cells infected with human cytomegalovirus Davis, read-out: Ratio CC50/EC50

O=C(Cn1c(=O)ccn(CCCCCCCCOc2ccc(Br)cc2)c1=O)Nc1ccc(Oc2ccccc2)cc1
> 7.49: pEC50 (Human betaherpesvirus 5 [3]) | pEC50 (Human betaherpesvirus 5 [8])
≥ 0.16 µM: MCC at 72 h [6]
11.7 µM: CC50 (HEL [7])
0.8 µM: MCC at 72 h [10]
inactive: inhibition (Vaccinia virus) | inhibition (Human alphaherpesvirus 1) | inhibition [1] | inhibition [2] | inhibition (Influenza A virus) | inhibition (Sindbis virus) | inhibition (Influenza A virus H3N2) | inhibition (Coxsackievirus B4) | inhibition (Human respirovirus 3) | inhibition (Human alphaherpesvirus 2) | inhibition [4] | inhibition [5] | inhibition (Influenza B virus) | inhibition (Feline coronavirus) | inhibition [9] | inhibition (Punta Toro virus)

O=C(Cn1c(=O)ccn(CCCCOc2ccc(Br)cc2)c1=O)Nc1ccc(Oc2ccccc2)cc1
> 100 µM: MCC at 72 h [10]
≥ 20 µM: MCC at 72 h [6]
5.79: pEC50 (Human betaherpesvirus 5 [3])
7.7 µM: CC50 (HEL [11]) | CC50 (HEL [7])
inactive: inhibition (Vaccinia virus) | inhibition (Human alphaherpesvirus 1) | inhibition [1] | inhibition [2] | inhibition (Influenza A virus) | inhibition (Sindbis virus) | inhibition (Influenza A virus H3N2) | inhibition (Coxsackievirus B4) | inhibition (Human respirovirus 3) | inhibition (Human alphaherpesvirus 2) | inhibition [4] | inhibition [5] | inhibition (Influenza B virus) | inhibition (Feline coronavirus) | inhibition [9] | inhibition (Punta Toro virus)
5.75: pEC50 (Human betaherpesvirus 5 [8])

O=c1[nH]c(=O)n([C@H]2C[C@H](O)[C@@H](CO)O2)cc1/C=C/Br [BRIVUDINE]
≥ 79.3 µM: CC50 (HEL [7])
> 300 µM: MCC at 72 h [10]

O=C(Cn1c(=O)ccn(CCCCCOc2cccc(Br)c2)c1=O)Nc1ccc(Oc2ccccc2)cc1
5.70: pEC50 (Human betaherpesvirus 5 [8])
inactive: inhibition (Vaccinia virus) | inhibition (Human alphaherpesvirus 1) | inhibition [1] | inhibition [2] | inhibition (Influenza A virus) | inhibition (Sindbis virus) | inhibition (Influenza A virus H3N2) | inhibition (Coxsackievirus B4) | inhibition (Human respirovirus 3) | inhibition (Human alphaherpesvirus 2) | inhibition [4] | inhibition [5] | inhibition (Influenza B virus) | inhibition (Feline coronavirus) | inhibition [9] | inhibition (Punta Toro virus)
> 100 µM: MCC at 72 h [10]
5.51: pEC50 (Human betaherpesvirus 5 [3])
6.3 µM: CC50 (HEL [11])
≥ 100 µM: MCC at 72 h [6]

CN(C(=O)Cn1c(=O)ccn(CCCCCOc2ccc(Br)cc2)c1=O)c1ccc(Oc2ccccc2)cc1
6.01: pEC50 (Human betaherpesvirus 5 [8])
inactive: inhibition (Vaccinia virus) | inhibition (Human alphaherpesvirus 1) | inhibition [1] | inhibition [2] | inhibition (Influenza A virus) | inhibition (Sindbis virus) | inhibition (Influenza A virus H3N2) | inhibition (Coxsackievirus B4) | inhibition (Human respirovirus 3) | inhibition (Human alphaherpesvirus 2) | inhibition [4] | inhibition [5] | inhibition (Influenza B virus) | inhibition (Feline coronavirus) | inhibition [9] | inhibition (Punta Toro virus)
≥ 4 µM: MCC at 72 h [6]
6 µM: CC50 (HEL [7])
6.1 µM: CC50 (HEL [11])
≥ 100 µM: MCC at 72 h [10]
5.89: pEC50 (Human betaherpesvirus 5 [3])

O=C(Cn1c(=O)ccn(CCCCCOc2ccccc2)c1=O)Nc1ccc(Oc2ccccc2)cc1
5.40: pEC50 (Human betaherpesvirus 5 [3])
> 100 µM: MCC at 72 h [10]
≥ 20 µM: MCC at 72 h [6]
inactive: inhibition (Vaccinia virus) | inhibition (Human alphaherpesvirus 1) | inhibition [1] | inhibition [2] | inhibition (Influenza A virus) | inhibition (Sindbis virus) | inhibition (Influenza A virus H3N2) | inhibition (Coxsackievirus B4) | inhibition (Human respirovirus 3) | inhibition (Human alphaherpesvirus 2) | inhibition [4] | inhibition [5] | inhibition (Influenza B virus) | inhibition (Feline coronavirus) | inhibition [9] | inhibition (Punta Toro virus)
5.44: pEC50 (Human betaherpesvirus 5 [8])
5.4 µM: CC50 (HEL [11])

O=C(Cn1c(=O)ccn(CCCOc2ccc(Br)cc2)c1=O)Nc1ccc(Oc2ccccc2)cc1
≥ 100 µM: MCC at 72 h [6] | MCC at 72 h [10]
inactive: inhibition (Vaccinia virus) | inhibition (Human alphaherpesvirus 1) | inhibition [1] | inhibition [2] | inhibition (Influenza A virus) | inhibition (Sindbis virus) | inhibition (Influenza A virus H3N2) | inhibition (Coxsackievirus B4) | inhibition (Human respirovirus 3) | inhibition (Human alphaherpesvirus 2) | inhibition [4] | inhibition [5] | inhibition (Influenza B virus) | inhibition (Feline coronavirus) | inhibition [9] | inhibition (Punta Toro virus)
5.41: pEC50 (Human betaherpesvirus 5 [3])
15.2 µM: CC50 (HEL [11]) | CC50 (HEL [7])

O=C(Cn1c(=O)ccn(CCCCCCOc2ccc(Br)cc2)c1=O)Nc1ccc(Oc2ccccc2)cc1
inactive: inhibition (Vaccinia virus) | inhibition (Human alphaherpesvirus 1) | inhibition [1] | inhibition [2] | inhibition (Influenza A virus) | inhibition (Sindbis virus) | inhibition (Influenza A virus H3N2) | inhibition (Coxsackievirus B4) | inhibition (Human respirovirus 3) | inhibition (Human alphaherpesvirus 2) | inhibition [4] | inhibition [5] | inhibition (Influenza B virus) | inhibition (Feline coronavirus) | inhibition [9] | inhibition (Punta Toro virus)
11.7 µM: CC50 (HEL [11]) | CC50 (HEL [7])
6.54: pEC50 (Human betaherpesvirus 5 [8])
4 µM: MCC at 72 h [6] | MCC at 72 h [10]
6.70: pEC50 (Human betaherpesvirus 5 [3])

O=C(Cn1c(=O)ccn(CCCCCOc2ccc(Br)cc2)c1=O)Nc1ccc(Oc2ccccc2)cc1
> 100 µM: MCC at 72 h [10]
9: selectivity ratio [12] | selectivity ratio [13]
inactive: inhibition (Vaccinia virus) | inhibition (Human alphaherpesvirus 1) | inhibition [1] | inhibition [2] | inhibition (Influenza A virus) | inhibition (Sindbis virus) | inhibition (Influenza A virus H3N2) | inhibition (Coxsackievirus B4) | inhibition (Human respirovirus 3) | inhibition (Human alphaherpesvirus 2) | inhibition [4] | inhibition [5] | inhibition (Influenza B virus) | inhibition (Feline coronavirus) | inhibition [9] | inhibition (Punta Toro virus)
6.01: pEC50 (Human betaherpesvirus 5 [3])
20 µM: MCC at 72 h [6]
8.7 µM: CC50 (HEL [11]) | CC50 (HEL [7])

O=C(Cn1c(=O)ccn(CCCCCOc2ccc(Br)cc2)c1=O)Nc1ccc(C(=O)c2ccccc2)cc1
≥ 20 µM: MCC at 72 h [6]
5.8 µM: CC50 (HEL [11])
5.75: pEC50 (Human betaherpesvirus 5 [8])
5.79: pEC50 (Human betaherpesvirus 5 [3])
inactive: inhibition (Vaccinia virus) | inhibition (Human alphaherpesvirus 1) | inhibition [1] | inhibition [2] | inhibition (Influenza A virus) | inhibition (Sindbis virus) | inhibition (Influenza A virus H3N2) | inhibition (Coxsackievirus B4) | inhibition (Human respirovirus 3) | inhibition (Human alphaherpesvirus 2) | inhibition [4] | inhibition [5] | inhibition (Influenza B virus) | inhibition (Feline coronavirus) | inhibition [9] | inhibition (Punta Toro virus)
> 100 µM: MCC at 72 h [10]
